# Source: ChEMBL document CHEMBL1137101, “3-Hydroxy-4-arylsulfonyltetrahydropyranyl-3-hydroxamic acids are novel inhibitors of MMP-13 and aggrecanase” (Bioorg Med Chem Lett, 2004)
# pIC50: −log10 of the molar value.
# Legend:
# [1] = target: T1, A disintegrin and metalloproteinase with thrombospondin motifs 4 (Homo sapiens, UniProt O75173); assay: Inhibitory concentration against aggrecanase
# T1 sequence (O75173 whole entry): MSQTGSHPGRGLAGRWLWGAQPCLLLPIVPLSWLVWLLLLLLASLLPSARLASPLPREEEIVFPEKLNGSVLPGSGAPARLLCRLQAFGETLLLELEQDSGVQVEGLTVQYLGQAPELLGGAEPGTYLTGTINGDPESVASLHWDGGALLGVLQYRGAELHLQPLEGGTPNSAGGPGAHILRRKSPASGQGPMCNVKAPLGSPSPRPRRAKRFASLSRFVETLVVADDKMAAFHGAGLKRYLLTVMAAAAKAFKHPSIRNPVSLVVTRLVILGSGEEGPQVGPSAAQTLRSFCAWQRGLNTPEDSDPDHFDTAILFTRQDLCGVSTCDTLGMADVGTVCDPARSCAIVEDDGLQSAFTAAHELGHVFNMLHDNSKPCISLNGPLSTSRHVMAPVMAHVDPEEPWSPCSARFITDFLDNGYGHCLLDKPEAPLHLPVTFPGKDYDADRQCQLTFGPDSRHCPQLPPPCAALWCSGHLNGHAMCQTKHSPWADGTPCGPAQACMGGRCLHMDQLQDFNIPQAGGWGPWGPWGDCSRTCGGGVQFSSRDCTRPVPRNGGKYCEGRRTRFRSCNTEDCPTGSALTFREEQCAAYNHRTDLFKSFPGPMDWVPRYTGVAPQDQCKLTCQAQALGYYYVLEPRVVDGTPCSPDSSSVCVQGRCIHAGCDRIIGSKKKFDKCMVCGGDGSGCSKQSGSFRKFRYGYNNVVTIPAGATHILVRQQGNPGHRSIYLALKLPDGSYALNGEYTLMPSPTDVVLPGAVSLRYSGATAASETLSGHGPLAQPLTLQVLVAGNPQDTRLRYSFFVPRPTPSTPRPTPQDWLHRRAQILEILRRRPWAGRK
# Summary of the method: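 Cell-based assay in porcine chondrocytes. Aggrecan GAG chains labelled by culture with ³⁵S sulfate, then unincorporated label washed out. Aggrecan degradation stimulated with IL-1a (5ng/mL).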
# Interstitial collagenase = target: T2, Interstitial collagenase (Homo sapiens, UniProt P03956); assay: Inhibitory concentration against matrix metalloprotease 1
# T2 sequence (P03956 whole entry): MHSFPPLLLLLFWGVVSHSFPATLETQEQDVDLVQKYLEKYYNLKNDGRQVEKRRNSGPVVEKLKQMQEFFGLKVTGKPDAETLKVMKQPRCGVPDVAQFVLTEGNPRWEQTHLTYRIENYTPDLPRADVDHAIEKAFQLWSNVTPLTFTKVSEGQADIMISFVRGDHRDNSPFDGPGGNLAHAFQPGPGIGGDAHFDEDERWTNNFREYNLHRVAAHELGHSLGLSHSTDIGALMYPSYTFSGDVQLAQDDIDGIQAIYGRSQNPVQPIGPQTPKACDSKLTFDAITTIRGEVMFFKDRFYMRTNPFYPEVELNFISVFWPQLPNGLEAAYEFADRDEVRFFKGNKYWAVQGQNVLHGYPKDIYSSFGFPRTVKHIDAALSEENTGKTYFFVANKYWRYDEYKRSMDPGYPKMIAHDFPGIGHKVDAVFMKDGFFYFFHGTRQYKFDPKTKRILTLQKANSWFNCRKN
# Collagenase 3 = Collagenase 3 (Homo sapiens, UniProt P45452); assay: Inhibitory concentration against matrix metalloprotease 13
# [2] = Half life in rat; assay type: ADME, organism-based; settings: in vivo
# Summary of the method: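 Rat PK after IV bolus of 5mg/kg in glycerol formal. Blood drawn from the jugular vein at 5, 15, 30 min and 1, 2, 4, 6, 8, 24 h. Plasma diluted with an equal volume of water, extracted with MTBE, drug measured by LC–MS/MS. Parameters from noncompartmental analysis.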
# [3] = target: Matrix metalloproteinase-9 (Homo sapiens, UniProt P14780); assay: Inhibition of matrix metalloprotease 9
# [4] = target: Macrophage metalloelastase (Homo sapiens, UniProt P39900); assay: Inhibition of matrix metalloprotease 12
# [5] = Oral bioavailability in rat; assay type: ADME, organism-based; settings: in vivo
# Summary of the method: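 Oral dose given to rat as a suspension in 0.5% aqueous methylcellulose.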
# Stromelysin-1 = Stromelysin-1 (Homo sapiens, UniProt P08254); assay: Inhibition of matrix metalloprotease 3
# [6] = target: Matrix metalloproteinase-14 (Homo sapiens, UniProt P50281); assay: Inhibition of matrix metalloprotease 14
# [7] = Inhibition of TNF alpha converting enzyme (TACE, ADAM17)
# Chain of Matrix metalloproteinase-9 (P14780 whole entry): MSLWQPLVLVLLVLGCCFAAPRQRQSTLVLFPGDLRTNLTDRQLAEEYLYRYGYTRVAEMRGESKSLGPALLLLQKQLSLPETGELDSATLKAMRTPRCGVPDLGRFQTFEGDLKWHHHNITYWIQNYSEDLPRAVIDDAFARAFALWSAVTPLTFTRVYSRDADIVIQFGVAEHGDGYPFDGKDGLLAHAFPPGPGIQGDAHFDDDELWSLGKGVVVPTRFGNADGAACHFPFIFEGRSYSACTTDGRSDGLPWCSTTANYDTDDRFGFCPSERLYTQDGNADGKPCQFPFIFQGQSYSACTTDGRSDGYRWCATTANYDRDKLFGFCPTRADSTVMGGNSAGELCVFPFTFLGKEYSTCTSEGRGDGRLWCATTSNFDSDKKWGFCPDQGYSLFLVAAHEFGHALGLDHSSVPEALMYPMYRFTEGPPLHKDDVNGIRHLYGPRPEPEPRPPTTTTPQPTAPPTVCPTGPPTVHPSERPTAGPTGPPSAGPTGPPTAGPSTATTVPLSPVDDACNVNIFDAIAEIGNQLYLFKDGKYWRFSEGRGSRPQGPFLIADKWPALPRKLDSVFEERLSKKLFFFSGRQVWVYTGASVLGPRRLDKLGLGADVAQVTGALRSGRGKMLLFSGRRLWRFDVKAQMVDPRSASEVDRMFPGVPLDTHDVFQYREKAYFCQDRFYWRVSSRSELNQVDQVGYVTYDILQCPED
# Chain of Stromelysin-1 (P08254 whole entry): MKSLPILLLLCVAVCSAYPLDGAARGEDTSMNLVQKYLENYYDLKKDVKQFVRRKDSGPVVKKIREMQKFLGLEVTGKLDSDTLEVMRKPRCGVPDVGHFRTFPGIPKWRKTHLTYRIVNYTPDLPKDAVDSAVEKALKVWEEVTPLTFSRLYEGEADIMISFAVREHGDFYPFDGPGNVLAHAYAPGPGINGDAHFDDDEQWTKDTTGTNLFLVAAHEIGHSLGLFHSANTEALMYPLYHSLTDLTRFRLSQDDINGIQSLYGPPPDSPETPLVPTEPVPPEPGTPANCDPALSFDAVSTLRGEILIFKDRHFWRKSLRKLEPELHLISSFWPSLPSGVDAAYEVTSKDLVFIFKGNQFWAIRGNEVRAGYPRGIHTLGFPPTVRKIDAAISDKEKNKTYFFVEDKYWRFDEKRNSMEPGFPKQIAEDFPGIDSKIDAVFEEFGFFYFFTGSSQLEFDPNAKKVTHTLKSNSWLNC
# Chain of Macrophage metalloelastase (P39900 whole entry): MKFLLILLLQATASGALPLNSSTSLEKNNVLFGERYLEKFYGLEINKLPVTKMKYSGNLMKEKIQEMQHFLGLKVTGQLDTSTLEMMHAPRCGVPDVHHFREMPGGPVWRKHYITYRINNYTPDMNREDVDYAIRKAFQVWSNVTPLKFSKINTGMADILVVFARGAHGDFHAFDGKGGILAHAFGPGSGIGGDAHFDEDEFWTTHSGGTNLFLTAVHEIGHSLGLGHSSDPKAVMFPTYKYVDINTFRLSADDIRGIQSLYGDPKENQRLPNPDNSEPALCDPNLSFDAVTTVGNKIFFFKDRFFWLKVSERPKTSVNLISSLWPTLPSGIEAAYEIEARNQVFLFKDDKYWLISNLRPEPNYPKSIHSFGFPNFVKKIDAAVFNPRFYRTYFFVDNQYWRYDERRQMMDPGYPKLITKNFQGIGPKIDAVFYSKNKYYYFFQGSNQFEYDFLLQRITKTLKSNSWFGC
SMILES,pIC50 [1],pIC50 (Interstitial collagenase),pIC50 (Collagenase 3),other results
Cc1ccc(Oc2ccc(S(=O)(=O)[C@@H]3CCOC[C@]3(O)C(=O)NO)cc2)cc1,< 6.00,6.92,9.00,
CO[C@]1(C(=O)NO)COCC[C@H]1S(=O)(=O)c1ccc(OCc2ccccc2Cl)cc1,7.00,,7.42,
Cc1ccc(C)c(COc2ccc(S(=O)(=O)[C@@H]3CCOC[C@]3(O)C(=O)NO)cc2)c1,7.59,< 4.52,6.52,
Cc1ccccc1COc1ccc(S(=O)(=O)[C@@H]2CCOC[C@]2(O)C(=O)NO)cc1,7.26,4.92,7.68,
Cc1ccc(COc2ccc(S(=O)(=O)[C@@H]3CCOC[C@]3(O)C(=O)NO)cc2)c(C)c1,6.43,4.72,7.77,
Cc1ccccc1-c1ccc(S(=O)(=O)[C@@H]2CCOC[C@]2(O)C(=O)NO)cc1,< 6.00,5.00,6.85,
O=C(NO)[C@@]1(O)COCC[C@H]1S(=O)(=O)c1ccc(OCc2cccc(Cl)c2Cl)cc1,6.85,4.89,7.82,
O=C(NO)[C@@]1(O)COCC[C@H]1S(=O)(=O)c1ccc(OCc2ccccc2C(F)(F)F)cc1,6.66,< 4.52,7.55,
Cc1ccc(-c2ccc(S(=O)(=O)[C@@H]3CCOC[C@]3(O)C(=O)NO)cc2)cc1,< 6.00,> 7.52,9.41,
CO[C@]1(C(=O)NO)COCC[C@H]1S(=O)(=O)c1ccc(OCc2ccc(Cl)cc2Cl)cc1,7.00,,7.34,
Cc1cccc(C)c1COc1ccc(S(=O)(=O)[C@@H]2CCOC[C@]2(O)C(=O)NO)cc1,< 6.00,< 4.52,< 6.52,
O=C(NO)[C@@]1(O)COCC[C@H]1S(=O)(=O)c1ccc(OCc2ccc(Cl)cc2)cc1,6.48,5.85,9.06,
O=C(NO)[C@@]1(O)COCC[C@H]1S(=O)(=O)c1ccc(OCc2c(Cl)cccc2Cl)cc1,< 6.00,< 4.52,< 6.52,

# Continued, in another order:
pIC50 [1],pIC50 (Interstitial collagenase),pIC50 (Collagenase 3),SMILES,other results
7.40,5.55,8.57,O=C(NO)[C@@]1(O)COCC[C@H]1S(=O)(=O)c1ccc(OCc2ccccc2Cl)cc1,
< 6.00,6.57,8.96,Cc1cccc(Oc2ccc(S(=O)(=O)[C@@H]3CCOC[C@]3(O)C(=O)NO)cc2)c1,
7.06,4.57,7.89,O=C(NO)[C@@]1(O)COCC[C@H]1S(=O)(=O)c1ccc(OCc2cc(Cl)ccc2Cl)cc1,
8.09,6.04,9.02,O=C(NO)[C@@]1(O)COCC[C@H]1S(=O)(=O)c1ccc(OCc2ccc(Cl)cc2Cl)cc1,half-life [2]: 5 h; pIC50 [3]: 8.28; pIC50 [4]: 9.02; bioavailability [5]: 7%; pIC50 (Stromelysin-1): 7.26; pIC50 [6]: 6.82
< 6.00,5.33,8.01,Cc1ccccc1Oc1ccc(S(=O)(=O)[C@@H]2CCOC[C@]2(O)C(=O)NO)cc1,
< 6.00,5.27,8.89,Cc1ccc(COc2ccc(S(=O)(=O)[C@@H]3CCOC[C@]3(O)C(=O)NO)cc2)cc1,
< 6.00,4.66,8.30,Cc1cccc(COc2ccc(S(=O)(=O)[C@@H]3CCOC[C@]3(O)C(=O)NO)cc2)c1,
< 6.00,5.10,8.62,O=C(NO)[C@@]1(O)COCC[C@H]1S(=O)(=O)c1ccc(OCc2cccc(Cl)c2)cc1,
,,7.92,O=C(NO)[C@H]1C[C@@H](O)CCN1S(=O)(=O)c1ccc(OCc2ccccc2Cl)cc1,pIC50 [7]: 7.44
< 6.00,> 7.52,9.37,Cc1cccc(-c2ccc(S(=O)(=O)[C@@H]3CCOC[C@]3(O)C(=O)NO)cc2)c1,
